Data set [1] is filed under the species Danio rerio. Briefly: (§1) Toxicity in zebrafish assessed as organism survival at 5 uM treated at 48 hrs post-fertilization measured after 3 days. The following applies: in vivo, 72 h, 5 µM. Type of data set: organism-based. The method in brief:
(§2)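 AB wild-type zebrafish embryos dechorionated with pronase at 48 hpf, 3 per well in methylene blue-free E3 medium. Dosed at 5 uM from 10 mM DMSO stocks (1% v/v DMSO). Kept at 28 °C for 72 h without food; survival scored at day 5 versus vehicle controls. Two experiments, each in triplicate.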

For data set [2], the species on record is Danio rerio. Briefly: Toxicity in zebrafish assessed as otic capsule deformities at 5 uM treated at 48 hrs post-fertilization measured after 3 days by acridine orange staining method. Type of data set: organism-based. The following applies: in vivo, 72 h. The method in brief:
(§3)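 Zebrafish larvae dosed at 5 uM from 48 hpf for three days (28 °C, E3 medium, 1% DMSO). Stained with acridine orange at 1 mg/mL in E3 for 30 min, then washed 3 × 10 min. Anesthetized with tricaine, mounted in 1% low-melt agarose with tricaine, and examined by microscopy for apoptosis and deformities.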

The species entered for data set [3] is Danio rerio. Briefly: Toxicity in zebrafish assessed as yolk deformities at 5 uM treated at 48 hrs post-fertilization measured after 3 days by acridine orange staining method. The data set is classed as organism-based. To be noted: in vivo, 72 h. The method in brief: as §3
The nature of data set [4]: Cytotoxicity against mouse SMB.s15 cells at 20 uM after 5 days by MTT assay. The following applies: smb.s15, 120 h. The data set is classed as cell-based. The procedure, abridged: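 SMB.s15 cells at 12,000 cells/well, exposed to compound for 5 days at 37 °C (DMSO stock diluted via HBSS into medium). Viability measured by MTT assay per the reagent's standard protocol.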
(Tetrazolium assays rely on reduction of a dye to a coloured formazan, in cell work by metabolically active cells.)

Data set [5] is described as follows: Solubility of the compound. Type of data set: physicochemical.
Data set [6] can be described thus: Antiprion activity against PrPsc infected in mouse ScN2a cells assessed as complete clearance of PrPSc after 5 days by ELISA. The data set is classed as cell-based. The following applies: 120 h. The procedure, abridged:
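ScN2a cells (N2a infected with RML prion strain) seeded at 4×10^5 cells/well in MEM with 10% FBS, GlutaMax, geneticin. Compound added 4 h after seeding, 0.5% final DMSO, 5 days at 37 °C. Lysates captured on D18 Fab-coated ELISA plates overnight at 4 °C, HRP-D13 detection, ABTS, absorbance at 405 nm. Dose-response curves from three independent experiments.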
Background: In an ELISA, binding on a coated surface is turned into a signal by an enzyme label.

Data set [7] relates to ScN2a. Briefly: Cytotoxicity against mouse ScN2a cells up to 32 uM. The data set is classed as cell-based. The method in brief:
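ScN2a cells seeded separately in 96-well plates. Calcein cell viability assay run in parallel with the ELISA screen, up to 32 uM maximum.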

Data set [8] can be described thus: Metabolic stability in mouse liver microsomes assessed as compound remaining after 30 mins by HPLC analysis. The data set is classed as ADME, Microsome. To be noted: read-out: Stability. The procedure, abridged: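 Mouse liver microsomes (0.5 mg/mL stock) in 0.2 M potassium phosphate pH 7.0 with DL-isocitrate, MgCl2 and isocitrate dehydrogenase. Preincubated 5 min at 37 °C, then started with NADPH. Sampled at t=0 and after 30 min at 37 °C, quenched in ice-cold acetonitrile with internal standard. Analysed by C18 HPLC, UV at 267 nm, in triplicate.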

The species named for data set [9] is Danio rerio. Briefly: Toxicity in zebrafish assessed as induction of apoptosis at 5 uM treated at 48 hrs post-fertilization measured after 3 days by acridine orange staining method. The data set is classed as organism-based. To be noted: in vivo, 72 h. The procedure, abridged: as §3
A short description of data set [10]: Antiprion activity against PrPsc infected in mouse SMB.s15 cells assessed as complete clearance of PrPSc after 5 days by dot blot analysis. Type of data set: cell-based. The following applies: SMB.s15, 120 h. The method in brief: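 SMB.s15 cells (scrapie-infected, mesodermal origin) in Medium 199 with 10% newborn calf and 5% fetal calf serum, seeded at 12,000 cells/well, 24 h attachment. Compound added from DMSO stock via HBSS dilution, 5 days at 37 °C. Lysates dot-blotted, proteinase K digestion (1 h, 37 °C), guanidine thiocyanate, anti-PrP 6H4 mAb, ECL. Triplicate, PrPSc relative to DMSO-only control.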

The species named for data set [11] is Danio rerio. Briefly: Toxicity in zebrafish assessed as swim bladder deformities at 5 uM treated at 48 hrs post-fertilization measured after 3 days by acridine orange staining method. Type of data set: organism-based. The following applies: in vivo, 72 h. The procedure, abridged: as §3
Data set [12] is filed under the species Danio rerio. Briefly: (§4) Toxicity in zebrafish assessed as mortality rate at 5 uM measured after 72 hrs. Type of data set: organism-based. To be noted: in vivo, 72 h, 5 µM. The procedure, abridged: as §2
Data set [13] can be described thus: as §1. Type of data set: organism-based, Danio rerio. The following applies: in vivo. The procedure, abridged:
as §2

Data set [14] can be described thus: as §4. To be noted: in vivo, read-out: Activity. Type of data set: organism-based, Danio rerio. The procedure, abridged: as §2

One may read the EC50 as the concentration at which the effect is half-maximal.

As to `O=C(Nc1ccc(-n2cccn2)cc1)C(=O)c1c[nH]c2ccccc12`, the Activity entry in data set [1] is listed as “Toxic”; in data set [2], “Non-toxic”; in data set [3] it was “Non-toxic”; in data set [4], “Non-toxic”; in data set [7] it was “Non-toxic”; in data set [9], “Non-toxic”. Besides, the Activity entry in data set [11] is “Non-toxic”. In data set [5], the solubility result is recorded as “Insoluble”. In addition, the half-maximal effective concentration (EC50) came to 14 nM in data set [6] and 1 nM in data set [10]. The remaining at 0.5 h in data set [8] was found to be 93.6%.
As for `Cc1ccc(NC(=O)C(=O)c2c[nH]c3ccccc23)cc1`, the Activity result in [1] was “Toxic”; in data set [12], “Non-toxic”; in data set [4], “Non-toxic”; in data set [7] it was “Non-toxic”. Further, the figures for the EC50 in data set [6] and in data set [10] were 206 nM and 130 nM, respectively. Besides, the remaining at 0.5 h in data set [8] came out at 64.9%.
As for `O=C(Nc1ccc(-n2cccc2)cc1)C(=O)c1c[nH]c2ccccc12`, the Activity result is given as “Toxic” in [1], “Non-toxic” in data set [4] and “Non-toxic” in data set [7]. Moreover, the solubility entry in data set [5] is “Insoluble”. Also, the EC50 in data set [10] worked out at 6 nM.
In the case of `Cc1ccc2c(C(=O)C(=O)Nc3ccc(N4CCOCC4)cc3)c[nH]c2c1`, in [13], the survival at 72 h, 5 µM turned out to be 100%. The Activity result in data set [2], in [3], in data set [4], in [7], in [9] and in [11] was “Non-toxic” in each case. In addition, the mortality at 72 h, 5 µM in data set [14] came out at 20%. The EC50 in data set [10] came out at 3.1 nM.
Turning to `O=C(Nc1ccc(-n2ccnc2)cc1)C(=O)c1c[nH]c2ccccc12`, the Activity entry in data set [4] and in data set [7] was “Non-toxic” in each case. Besides, in [5], the solubility entry is recorded as “Insoluble”. For the same compound, the EC50 was 16 nM in [6] and 1.3 nM in data set [10].
On to `Cn1ccc(-c2ccc(NC(=O)C(=O)c3c[nH]c4ccccc34)cc2)n1`, for which the solubility entry in data set [5] is on record as “Insoluble”.
With `COc1ccc(NC(=O)C(=O)c2c[nH]c3cc(C#N)ccc23)cc1`, the survival at 72 h, 5 µM in data set [13] was determined as 100%. The Activity entry in data set [2], in [3], in [4], in data set [7], in data set [9] and in data set [11] was “Non-toxic” throughout. Moreover, the EC50 turned out to be 11 nM in data set [6] and 2.2 nM in data set [10]. For the same compound, the remaining at 0.5 h in [8] was found to be 87.5%.

The record behind these values is ChEMBL document CHEMBL1909628, “Discovery of 6-substituted indole-3-glyoxylamides as lead antiprion agents with enhanced cell line activity, improved microsomal stability and low toxicity” (Eur J Med Chem, 2011).
